Values after ≈ are worked out from the molar mass of the structure shown. Active and inactive are the calls of the source. No cut-off for these calls is given here.
Experiments:
CYP2C9 = CYP2C9 (Homo sapiens, UniProt P11712); assay: Inhibition of human CYP2C9 at 10 uM; assay type: ADME
Summary of the method: (§1)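 Inhibition of CYP isoforms by compounds tested at 10 μM, given as percent inhibition; contract in vitro ADME panel.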

[1] = Metabolic stability in human liver microsomes at 60 mins; assay type: ADME, Microsome; settings: read-out: Stability
[2] = Antiviral activity against 1 MOI BVDV NADL infected in MDBK cells assessed as reduction in viral titer after 22 hrs; assay type: functional, cell-based, Bovine viral diarrhea virus 1-NADL; settings: Bovine viral diarrhea virus isolates and strains, MDBK, 22 h
Summary of the method: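 MDBK cells (2×10^5) infected 24 h after seeding with BVDV NADL at MOI 1, with 1 h adsorption at 37 °C. Washed, then compounds at 0.1–100 μM. Media harvested 22 h post-infection and plaque-titrated on MDBK under 1% methylcellulose for 3 days. Plaques counted directly or after neutral red staining. EC50 from dose–response curves, mean of 3 independent experiments.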

CYP3A4 [3] = biological target: T1, CYP3A4 (Homo sapiens, UniProt P08684); assay: Inhibition of human CYP3A4 using midazolam as substrate at 10 uM; assay type: ADME; settings: probe midazolam
T1 sequence (P08684 whole entry, canonical isoform): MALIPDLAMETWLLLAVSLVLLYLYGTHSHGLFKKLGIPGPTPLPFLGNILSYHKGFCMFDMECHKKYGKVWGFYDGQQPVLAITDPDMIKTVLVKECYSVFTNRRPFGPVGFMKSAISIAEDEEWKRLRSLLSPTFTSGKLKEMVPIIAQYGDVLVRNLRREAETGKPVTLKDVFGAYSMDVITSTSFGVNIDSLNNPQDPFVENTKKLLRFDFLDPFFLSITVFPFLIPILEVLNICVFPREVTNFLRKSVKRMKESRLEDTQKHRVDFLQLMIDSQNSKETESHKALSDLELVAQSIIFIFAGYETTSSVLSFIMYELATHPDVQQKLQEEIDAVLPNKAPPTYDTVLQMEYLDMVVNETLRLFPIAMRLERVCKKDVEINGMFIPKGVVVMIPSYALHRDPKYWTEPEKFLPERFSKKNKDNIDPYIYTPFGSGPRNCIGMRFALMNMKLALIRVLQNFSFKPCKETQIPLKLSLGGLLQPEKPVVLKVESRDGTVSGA
Summary of the method: (§2)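 Inhibition of CYP isoforms with compound at 10 μM, reported as % inhibition. CYP3A4 run with midazolam or testosterone as substrate.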

[4] = Plasma protein binding in human plasma; assay type: ADME, cell-free; settings: read-out: PPB (converted)
Summary of the method: (§3)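 Binding of compound to human, rat or mouse plasma protein, reported as % bound.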

Cytochrome P450 3A4 = Cytochrome P450 3A4 (Homo sapiens, UniProt P08684); assay: (§4) Inhibition of human CYP3A4 using testosterone as substrate at 10 uM; assay type: ADME; settings: 10 µM; summary of the method: as §2
Cytochrome P450 3A4, sequence (P08684 whole entry): as the sequence (P08684 whole entry, canonical isoform) above

[5] = Plasma protein binding in mouse plasma; assay type: ADME, cell-free; settings: read-out: PPB (converted); summary of the method: as §3
CYP2C19 = CYP2C19 (Homo sapiens, UniProt P33261); assay: Inhibition of human CYP2C19 at 10 uM; assay type: ADME; summary of the method: as §2
CYP2C19, sequence (P33261 whole entry): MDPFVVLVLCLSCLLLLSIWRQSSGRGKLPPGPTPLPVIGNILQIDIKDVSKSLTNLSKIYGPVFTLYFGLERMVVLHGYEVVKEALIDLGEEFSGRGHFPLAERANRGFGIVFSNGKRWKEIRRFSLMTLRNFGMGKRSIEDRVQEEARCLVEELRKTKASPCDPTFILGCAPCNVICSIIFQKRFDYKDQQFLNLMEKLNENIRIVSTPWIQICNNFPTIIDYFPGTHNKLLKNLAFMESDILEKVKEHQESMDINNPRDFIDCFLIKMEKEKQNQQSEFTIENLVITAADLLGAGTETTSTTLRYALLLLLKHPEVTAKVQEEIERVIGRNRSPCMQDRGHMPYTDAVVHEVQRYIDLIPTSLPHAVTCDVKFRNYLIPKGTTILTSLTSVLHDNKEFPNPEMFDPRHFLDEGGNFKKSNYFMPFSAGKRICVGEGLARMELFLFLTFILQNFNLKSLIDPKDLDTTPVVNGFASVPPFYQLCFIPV

CYP2D6 = CYP2D6 (Homo sapiens, UniProt P10635); assay: Inhibition of human CYP2D6 at 10 uM; assay type: ADME; summary of the method: as §1
CYP2D6, sequence (P10635 whole entry): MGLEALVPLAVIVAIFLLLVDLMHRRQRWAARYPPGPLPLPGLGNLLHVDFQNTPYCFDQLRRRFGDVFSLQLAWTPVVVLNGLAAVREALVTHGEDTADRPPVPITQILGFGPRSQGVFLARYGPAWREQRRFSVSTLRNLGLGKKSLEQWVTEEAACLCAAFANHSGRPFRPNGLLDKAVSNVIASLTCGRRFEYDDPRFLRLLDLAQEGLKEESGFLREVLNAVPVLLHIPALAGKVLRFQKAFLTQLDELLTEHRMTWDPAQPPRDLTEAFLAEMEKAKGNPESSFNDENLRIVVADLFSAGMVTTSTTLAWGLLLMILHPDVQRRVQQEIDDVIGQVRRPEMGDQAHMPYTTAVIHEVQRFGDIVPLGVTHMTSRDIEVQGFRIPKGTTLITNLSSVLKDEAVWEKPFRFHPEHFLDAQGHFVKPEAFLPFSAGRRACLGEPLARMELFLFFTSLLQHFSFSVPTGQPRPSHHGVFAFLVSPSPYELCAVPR

[6] = Cytotoxicity against MDBK cells assessed as cell viability by MTT assay; assay type: cell-based, Bos taurus; settings: cattle
dengue virus type 2 = assay: Antiviral activity against 0.01 MOI DENV-2 NGC infected in BHK cells assessed as reduction in viral titer after 48 hrs; assay type: functional, organism-based
Summary of the method: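 BHK cells infected with DENV-2 New Guinea C at MOI 0.01 for 1 h. Inoculum removed, then compounds at 0.1–100 μM for 48 h at 37 °C. Supernatants titrated on Vero monolayers as 10-fold dilutions under 0.5% methylcellulose for 3–5 days. Foci detected by 4G2 immunostaining or crystal violet plaques. EC50 from dose–response curves, mean of 3 independent experiments.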

CYP1A2 = biological target: T2, CYP1A2 (Homo sapiens, UniProt P05177); assay: Inhibition of human CYP1A2 at 10 uM; assay type: ADME; summary of the method: as §2
T2 sequence (P05177 whole entry): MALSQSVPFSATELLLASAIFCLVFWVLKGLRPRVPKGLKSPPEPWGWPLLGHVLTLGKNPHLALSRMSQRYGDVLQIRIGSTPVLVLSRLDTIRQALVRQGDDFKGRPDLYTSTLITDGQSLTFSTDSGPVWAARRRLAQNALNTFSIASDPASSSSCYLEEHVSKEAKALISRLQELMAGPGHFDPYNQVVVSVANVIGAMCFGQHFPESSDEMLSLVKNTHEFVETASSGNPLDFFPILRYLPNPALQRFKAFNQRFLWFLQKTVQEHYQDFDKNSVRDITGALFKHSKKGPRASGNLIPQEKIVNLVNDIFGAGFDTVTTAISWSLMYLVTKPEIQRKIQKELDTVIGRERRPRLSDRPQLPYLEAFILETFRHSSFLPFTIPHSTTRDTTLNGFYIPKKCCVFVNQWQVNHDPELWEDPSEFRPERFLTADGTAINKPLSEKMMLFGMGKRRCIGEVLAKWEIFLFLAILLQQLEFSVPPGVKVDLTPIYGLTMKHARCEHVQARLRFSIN

[7] = Aqueous solubility in PBS at pH 4; assay type: physicochemical; settings: buffer
[8] = Aqueous solubility in PBS at pH 7.4; assay type: physicochemical; settings: buffer
[9] = Plasma protein binding in rat plasma; assay type: ADME, cell-free; settings: read-out: PPB (converted); summary of the method: as §3
[10] = Metabolic stability in mouse liver microsomes at 60 mins; assay type: ADME, Microsome; settings: read-out: Stability
[11] = Cytotoxicity against BHK cells assessed as cell viability by MTT assay; assay type: cell-based, Mesocricetus auratus; settings: hamster
[12] = Metabolic stability in rat liver microsomes at 60 mins; assay type: ADME, Microsome; settings: read-out: Stability
[13] = Cytotoxicity against human Huh7.5 cells assessed as cell viability by DRAQ5 and Sapphire 700 staining; settings: huh-7
CYP3A4 [14] = biological target: T1, CYP3A4; assay: as §4; assay type: ADME; settings: probe testosterone; summary of the method: as §2
Dengue virus = assay: Antiviral activity against 0.01 MOI DENV infected in human Huh7.5 cells assessed as reduction in viral […] protein level at 0.1 to 100 uM after 2 days by Western blotting; assay type: functional, organism-based; settings: Huh-7
[15] = Selectivity index, ratio of CC50 for MDBK cells to EC50 for BVDV NADL infected in MDBK cells
Summary of the method: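 MDBK cells infected with BVDV NADL at MOI 1, 1 h at 37 °C, washed, then compounds at 0.1–100 μM. Media harvested at 22 h, plaque-titrated on MDBK under 1% methylcellulose for 3 days, neutral red or direct count. EC50 from yield curves; MTT CC50 in uninfected MDBK; SI = CC50/EC50.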

[16] = Selectivity index, ratio of CC50 for BHK cells to EC50 for DENV-2 NGC infected in BHK cells
Summary of the method: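 BHK cells infected with DENV-2 New Guinea C at MOI 0.01 for 1 h, then compounds at 0.1–100 μM for 48 h at 37 °C. Supernatant titrated on Vero cells under 0.5% methylcellulose, 3–5 days; foci by 4G2 immunostaining or crystal violet plaques. EC50 from yield curves; MTT CC50 in uninfected BHK; SI = CC50/EC50.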

CYP2C9, sequence (P11712 whole entry, canonical isoform): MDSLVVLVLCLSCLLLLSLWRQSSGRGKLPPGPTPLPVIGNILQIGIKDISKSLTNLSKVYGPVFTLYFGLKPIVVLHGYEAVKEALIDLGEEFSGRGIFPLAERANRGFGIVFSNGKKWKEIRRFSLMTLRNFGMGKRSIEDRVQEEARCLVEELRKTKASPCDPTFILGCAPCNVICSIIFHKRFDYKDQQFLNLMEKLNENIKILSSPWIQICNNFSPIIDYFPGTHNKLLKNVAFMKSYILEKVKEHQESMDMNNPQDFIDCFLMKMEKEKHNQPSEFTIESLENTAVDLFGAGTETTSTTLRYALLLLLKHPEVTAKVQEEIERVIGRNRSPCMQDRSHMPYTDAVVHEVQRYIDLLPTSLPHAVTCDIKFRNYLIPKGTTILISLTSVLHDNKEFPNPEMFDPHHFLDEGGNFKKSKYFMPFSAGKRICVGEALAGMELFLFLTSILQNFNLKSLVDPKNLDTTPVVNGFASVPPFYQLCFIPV

SMILES | inhibition at 10 µM (CYP2C9) | remaining at 1 h [1] | EC50 [2] | inhibition at 10 µM (CYP3A4 [3]) | fraction unbound [4] | fraction unbound [5] | inhibition at 10 µM (CYP2C19) | inhibition at 10 µM (CYP2D6) | CC50 [6] | EC50 (dengue virus type 2) | inhibition at 10 µM (CYP1A2) | solubility [7] | solubility [8] | fraction unbound [9] | remaining at 1 h [10] | CC50 [11] | remaining at 1 h [12] | Ratio CC50/EC50 [15] | Ratio CC50/EC50 [16] | further results
OC[C@@H]1[C@@H](O)[C@H](O)[C@@H](O)CN1CCCCCCOc1cccc(C(F)(F)F)c1 | 37.6% | 94% | 1500 nM | -18.5% | 0.07 | 0.08 | -2.5% | 3.4% | > 500000 nM | 400 nM | 0.2% | 281 µM (≈ 114 µg/mL) | 278 µM (≈ 113 µg/mL) | 0.1 | 92% | 400000 nM | 81% | – | – | inhibition (INH) (Cytochrome P450 3A4): 3.2%
OC[C@@H]1[C@@H](O)[C@H](O)[C@@H](O)CN1CCCCCCOc1cccc(F)c1 | 6.2% | 87% | 500 nM | -2.3% | 0.22 | 0.21 | 0.7% | 10.3% | > 500000 nM | 400 nM | 0.2% | 271 µM (≈ 96.9 µg/mL) | 283 µM (≈ 101 µg/mL) | 0.29 | 104% | > 500000 nM | […] | – | – | Activity [13]: Non-toxic; inhibition at 10 µM (CYP3A4 [14]): -2.3%; Activity (dengue virus type 2): Dose-dependent effect; Activity (Dengue virus): Active
Cc1ccccc1OCCCCCCN1C[C@H](O)[C@@H](O)[C@H](O)[C@H]1CO | – | – | 400 nM | – | – | – | – | – | > 500000 nM | 500 nM | – | – | – | – | – | 450000 nM | – | >1250 | 900 | –
CCCC(CCC)OCCCCCCN1C[C@H](O)[C@@H](O)[C@H](O)[C@H]1CO | 43.5% | 73% | 600 nM | 2.5% | 0.09 | 0.17 | -1.1% | 9.1% | > 500000 nM | 300 nM | 2% | 290 µM (≈ 105 µg/mL) | 302 µM (≈ 109 µg/mL) | 0.23 | 77% | 425000 nM | 80% | – | – | inhibition (INH) (Cytochrome P450 3A4): 4.2%
OC[C@@H]1[C@@H](O)[C@H](O)[C@@H](O)CN1CCCCCCOC1CCCC1 | – | – | 300 nM | – | – | – | – | – | > 500000 nM | 1400 nM | – | – | – | – | – | > 500000 nM | – | >1667 | >357 | –
Cc1cccc(OCCCCCCN2C[C@H](O)[C@@H](O)[C@H](O)[C@H]2CO)c1 | 8.9% | 87% | 600 nM | 28.7% | 0.2 | 0.17 | 3.9% | 12.8% | > 500000 nM | 600 nM | 21.4% | 279 µM (≈ 98.6 µg/mL) | 286 µM (≈ 101 µg/mL) | 0.21 | […] | > 500000 nM | 81% | – | – | inhibition (INH) (Cytochrome P450 3A4): 2.3%
OC[C@@H]1[C@@H](O)[C@H](O)[C@@H](O)CN1CCCCCCOc1c(F)c(F)c(F)c(F)c1F | – | – | 1000 nM | – | – | – | – | – | > 500000 nM | 1700 nM | – | – | – | – | – | > 500000 nM | – | >500 | >294 | –
CCCOc1ccccc1CCCN1C[C@H](O)[C@@H](O)[C@H](O)[C@H]1CO | – | – | 800 nM | – | – | – | – | – | > 500000 nM | 3200 nM | – | – | – | – | – | > 500000 nM | – | >625 | >156 | –
OC[C@@H]1[C@@H](O)[C@H](O)[C@@H](O)CN1CCCCCCOc1ccc(OC(F)(F)F)cc1 | – | – | 1300 nM | – | – | – | – | – | > 500000 nM | 600 nM | – | – | – | – | – | > 500000 nM | – | >385 | >833 | –
CC1CCC(OCCCCCCN2C[C@H](O)[C@@H](O)[C@H](O)[C@H]2CO)CC1C (stereo not given in full) | – | – | 3500 nM | – | – | – | – | – | > 500000 nM | 400 nM | – | – | – | – | – | > 500000 nM | – | >143 | > 1250 | –
COc1ccccc1OCCCCCCN1C[C@H](O)[C@@H](O)[C@H](O)[C@H]1CO | 11.7% | 99% | 1000 nM | 12.1% | 0.35 | 0.31 | -4.4% | 8.7% | > 500000 nM | 800 nM | -1.6% | 286 µM (≈ 106 µg/mL) | 293 µM (≈ 108 µg/mL) | 0.3 | 92% | > 500000 nM | 98% | – | – | inhibition at 10 µM (CYP3A4 [14]): -2.4%
OC[C@@H]1[C@@H](O)[C@H](O)[C@@H](O)CN1CCCCCCOc1ccc(C(F)(F)F)cc1 | – | – | 1100 nM | – | – | – | – | – | > 500000 nM | 1300 nM | – | – | – | – | – | 470000 nM | – | >455 | 362 | –

Source: ChEMBL document CHEMBL2163238, “Design, synthesis, and biological evaluation of N-alkylated deoxynojirimycin (DNJ) derivatives for the treatment of dengue virus infection” (J Med Chem, 2012)
